# In ChEMBL document CHEMBL2380270, “Radiosynthesis and first evaluation in mice of [(18)F]NS14490 for molecular imaging of α7 nicotinic acetylcholine receptors” (Bioorg Med Chem, 2013):
# Key:
# Spleen [1] = test: Biodistribution in CD1 mouse spleen at 200 to 300 kBq, iv measured at 15 mins by gamma counting analysis; assay type: ADME, organism-based; details: in vivo, 0.25 h
# In short: (§1)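 Female CD-1 mice received 200–300 kBq [18F]radiotracer intravenously. Blood and urine were sampled under anaesthesia, then mice were killed by cervical dislocation at 5, 15, 30 or 60 min p.i. (n = 3; control at 60 min n = 7). Organs were removed and weighed, activity was gamma-counted, and uptake was expressed as % injected dose per g wet tissue.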
# Brain [2] = test: Biodistribution in CD1 mouse brain at 200 to 300 kBq, iv measured at 60 mins by gamma counting analysis in presence of SSR180711; assay type: ADME, organism-based; details: in vivo, 1 h
# In short: (§2)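 Blocking study in female CD-1 mice, n = 7 per blocker, with a matching control group. SSR180711 or NS6740 given at 10 mg kg⁻¹ ip in 0.9% saline 10 min before iv radiotracer (200–300 kBq). Organs taken at 60 min p.i., weighed and gamma-counted; uptake as % ID per g wet weight. Compared with control by two-tailed independent Student's t test.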
# Urinary bladder [3] = test: Biodistribution in CD1 mouse bladder at 200 to 300 kBq, iv measured at 5 mins by gamma counting analysis; assay type: ADME, organism-based; details: in vivo
# In short: (§3)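 Female CD-1 mice, 200–300 kBq radiotracer given iv, n = 3 per time point. Animals anaesthetised for blood and urine sampling, then killed by cervical dislocation at 5, 15, 30 or 60 min p.i. Organs removed, weighed and gamma-counted; uptake expressed as % injected dose per g wet tissue.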
# Mus musculus [4] = test: Biodistribution in CD1 mouse thymus at 200 to 300 kBq, iv measured at 60 mins by gamma counting analysis; assay type: ADME, organism-based; details: in vivo, 1 h
# In short: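 Female CD-1 mice given 200–300 kBq tracer intravenously. Animals anaesthetised for blood and urine sampling, then killed by cervical dislocation at 5, 15, 30 or 60 min (n = 3 per time; n = 7 at 60 min). Organs removed and weighed, activity gamma-counted, expressed as % injected dose per g wet weight. Blocking arm: 10 mg/kg i.p. in 0.9% saline, 10 min before tracer; two-tailed unpaired t test versus control.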
# Stomach [5] = test: Biodistribution in CD1 mouse stomach at 200 to 300 kBq, iv measured at 30 mins by gamma counting analysis; assay type: ADME, organism-based; details: in vivo, 0.5 h; in short: as §1
# Lung [6] = test: Biodistribution in CD1 mouse lung at 200 to 300 kBq, iv measured at 60 mins by gamma counting analysis in presence of SSR180711; assay type: ADME, organism-based; details: in vivo, 1 h
# In short: (§4)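 Blocking design in female CD-1 mice, n = 7 per group. The blocker was given at 10 mg kg^-1 i.p. in 0.9% saline 10 min before i.v. 200–300 kBq [18F]radiotracer. Mice were killed at 60 min p.i. and organs weighed and gamma-counted as % ID per g wet weight. Blocked groups were compared with controls by two-tailed independent Student's t test.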
# Femur [7] = test: Biodistribution in CD1 mouse femur at 200 to 300 kBq, iv measured at 30 mins by gamma counting analysis; assay type: ADME, organism-based; details: in vivo, 0.5 h; in short: as §3
# Lung [8] = test: Biodistribution in CD1 mouse lung at 200 to 300 kBq, iv measured at 15 mins by gamma counting analysis; assay type: ADME, organism-based; details: in vivo, 0.25 h; in short: as §1
# Mus musculus [9] = test: Biodistribution in CD1 mouse small intestine at 200 to 300 kBq, iv measured at 60 mins by gamma counting analysis in presence of SSR180711; assay type: ADME, organism-based; details: in vivo, 1 h; in short: as §4
# Spleen [10] = test: Biodistribution in CD1 mouse spleen at 200 to 300 kBq, iv measured at 30 mins by gamma counting analysis; assay type: ADME, organism-based; details: in vivo, 0.5 h; in short: as §1
# Urinary bladder [11] = test: Biodistribution in CD1 mouse bladder at 200 to 300 kBq, iv measured at 60 mins by gamma counting analysis in presence of SSR180711; assay type: ADME, organism-based; details: in vivo, 1 h; in short: as §2
# Lung [12] = test: Biodistribution in CD1 mouse lung at 200 to 300 kBq, iv measured at 60 mins by gamma counting analysis; assay type: ADME, organism-based; details: in vivo, 1 h; in short: as §1
# Mus musculus [13] = test: Biodistribution in CD1 mouse adrenal at 200 to 300 kBq, iv measured at 60 mins by gamma counting analysis; assay type: ADME, organism-based, Adrenal gland; details: in vivo, 1 h; in short: as §3
# Femur [14] = test: Biodistribution in CD1 mouse femur at 200 to 300 kBq, iv measured at 60 mins by gamma counting analysis in presence of SSR180711; assay type: ADME, organism-based; details: in vivo, 1 h; in short: as §2
# Pancreas [15] = test: Biodistribution in CD1 mouse pancreas at 200 to 300 kBq, iv measured at 60 mins by gamma counting analysis; assay type: ADME, organism-based; details: in vivo, 1 h; in short: as §1
# Liver [16] = test: Biodistribution in CD1 mouse liver at 200 to 300 kBq, iv measured at 60 mins by gamma counting analysis in presence of SSR180711; assay type: ADME, organism-based; details: in vivo, 1 h; in short: as §4
# Brain [17] = test: Biodistribution in CD1 mouse brain at 200 to 300 kBq, iv measured at 15 mins by gamma counting analysis; assay type: ADME, organism-based; details: in vivo, 0.25 h; in short: as §3
# Stomach [18] = test: Biodistribution in CD1 mouse stomach at 200 to 300 kBq, iv measured at 60 mins by gamma counting analysis; assay type: ADME, organism-based; details: in vivo, 1 h; in short: as §1
# Blood = test: Biodistribution in CD1 mouse blood at 200 to 300 kBq, iv measured at 60 mins by gamma counting analysis in presence of SSR180711; assay type: ADME, organism-based; details: in vivo, 1 h; in short: as §2
# Mus musculus [19] = test: Biodistribution in CD1 mouse large intestine at 200 to 300 kBq, iv measured at 60 mins by gamma counting analysis in presence of SSR180711; assay type: ADME, organism-based; details: in vivo, 1 h; in short: as §2
# Muscle tissue [20] = test: Biodistribution in CD1 mouse muscle at 200 to 300 kBq, iv measured at 15 mins by gamma counting analysis; assay type: ADME, organism-based; details: in vivo, 0.25 h; in short: as §1
# Muscle tissue [21] = test: Biodistribution in CD1 mouse muscle at 200 to 300 kBq, iv measured at 30 mins by gamma counting analysis; assay type: ADME, organism-based; details: in vivo, 0.5 h; in short: as §1
# Mus musculus [22] = test: Biodistribution in CD1 mouse small intestine at 200 to 300 kBq, iv measured at 60 mins by gamma counting analysis; assay type: ADME, organism-based; details: in vivo, 1 h; in short: as §1
# Kidney = test: Biodistribution in CD1 mouse kidney at 200 to 300 kBq, iv measured at 5 mins by gamma counting analysis; assay type: ADME, organism-based; details: in vivo; in short: as §3
# Heart = test: Biodistribution in CD1 mouse heart at 200 to 300 kBq, iv measured at 15 mins by gamma counting analysis; assay type: ADME, organism-based; details: in vivo, 0.25 h; in short: as §3
# Liver [23] = test: Biodistribution in CD1 mouse liver at 200 to 300 kBq, iv measured at 60 mins by gamma counting analysis; assay type: ADME, organism-based; details: in vivo, 1 h; in short: as §1
# Pancreas [24] = test: Biodistribution in CD1 mouse pancreas at 200 to 300 kBq, iv measured at 60 mins by gamma counting analysis in presence of SSR180711; assay type: ADME, organism-based; details: in vivo, 1 h; in short: as §4
# Pancreas [25] = test: Biodistribution in CD1 mouse pancreas at 200 to 300 kBq, iv measured at 30 mins by gamma counting analysis; assay type: ADME, organism-based; details: in vivo, 0.5 h; in short: as §1
# Mus musculus [26] = test: Biodistribution in CD1 mouse small intestine at 200 to 300 kBq, iv measured at 30 mins by gamma counting analysis; assay type: ADME, organism-based; details: in vivo, 0.5 h; in short: as §1
# Urinary bladder [27] = test: Biodistribution in CD1 mouse bladder at 200 to 300 kBq, iv measured at 15 mins by gamma counting analysis; assay type: ADME, organism-based; details: in vivo, 0.25 h; in short: as §3
# Urinary bladder [28] = test: Biodistribution in CD1 mouse bladder at 200 to 300 kBq, iv measured at 30 mins by gamma counting analysis; assay type: ADME, organism-based; details: in vivo, 0.5 h; in short: as §3
# Liver [29] = test: Biodistribution in CD1 mouse liver at 200 to 300 kBq, iv measured at 15 mins by gamma counting analysis; assay type: ADME, organism-based; details: in vivo, 0.25 h; in short: as §1
smiles,measurement,setting,value
O=C(Oc1ccc(Br)cc1)N1CCN2CCC1CC2 [SSR180711],Drug uptake,Spleen [1],8.23 % ID/g
same,Drug uptake,Brain [2],0.15 % ID/g
same,Drug uptake,Urinary bladder [3],1.27 % ID/g
same,Drug uptake,Mus musculus [4],2.75 % ID/g
same,Drug uptake,Stomach [5],7.29 % ID/g
same,Drug uptake,Lung [6],4.41 % ID/g
same,Drug uptake,Femur [7],1.48 % ID/g
same,Drug uptake,Lung [8],10.8 % ID/g
same,Drug uptake,Mus musculus [9],15.9 % ID/g
same,Drug uptake,Spleen [10],7.5 % ID/g
same,Drug uptake,Urinary bladder [11],1.47 % ID/g
same,Drug uptake,Lung [12],4.88 % ID/g
same,Drug uptake,Mus musculus [13],3.01 % ID/g
same,Drug uptake,Femur [14],1.43 % ID/g
same,Drug uptake,Pancreas [15],3.12 % ID/g
same,Drug uptake,Liver [16],6.45 % ID/g
same,Drug uptake,Brain [17],0.24 % ID/g
same,Drug uptake,Stomach [18],8.13 % ID/g
same,Drug uptake,Blood,0.78 % ID/g
same,Drug uptake,Mus musculus [19],5.46 % ID/g
same,Drug uptake,Muscle tissue [20],1.88 % ID/g
same,Drug uptake,Muscle tissue [21],1.26 % ID/g
same,Drug uptake,Mus musculus [22],16.1 % ID/g
same,Drug uptake,Kidney,10.6 % ID/g
same,Drug uptake,Heart,2.96 % ID/g
same,Drug uptake,Liver [23],7.79 % ID/g
same,Drug uptake,Pancreas [24],2.96 % ID/g
same,Drug uptake,Pancreas [25],4.2 % ID/g
same,Drug uptake,Mus musculus [26],11 % ID/g
same,Drug uptake,Urinary bladder [27],2.19 % ID/g
same,Drug uptake,Urinary bladder [28],2.08 % ID/g
same,Drug uptake,Liver [29],9.39 % ID/g
